High-throughput results (PubChem)
T cruzi growth-1 = blocks T. cruzi growth in NIH3T3 culture; T. cruzi beta-gal in NIH3T3, GalScreen luminescence, 90 h; inhibition, % at 8.34 µM; 77,000 tested, 5.9% active; AID 624255;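 active = mean inhibition above about 93%, with at least 55% of replicates each passing it, limit read from the data, passing the limit was not always enough; inconclusive = only one of those two conditions holds; inactive = neither condition holds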
Pf Dd2 inh = blocks growth of Plasmodium falciparum Dd2 parasites; activity change, % at 10 µM; 94,000 tested, 2.3% active; P. falciparum Dd2 growth, SYBR Green, 72 h; stronger effect = lower value; in the data active = activity change below about -80%; inconclusive = no clear call, values can overlap the other calls
IDH1 R132H inh = IDH1 R132H (human) inhibition | IDH1 R132H reductase, diaphorase/resazurin fluorescence, 60 min | 70,000 tested, 0.18% active | O75874 | inhibition, % at 10 µM; in the data active = inhibition above about 34%; inconclusive = no clear call, values can overlap the other calls; inactive = below about 11%
Target sequence (O75874 whole entry R132H): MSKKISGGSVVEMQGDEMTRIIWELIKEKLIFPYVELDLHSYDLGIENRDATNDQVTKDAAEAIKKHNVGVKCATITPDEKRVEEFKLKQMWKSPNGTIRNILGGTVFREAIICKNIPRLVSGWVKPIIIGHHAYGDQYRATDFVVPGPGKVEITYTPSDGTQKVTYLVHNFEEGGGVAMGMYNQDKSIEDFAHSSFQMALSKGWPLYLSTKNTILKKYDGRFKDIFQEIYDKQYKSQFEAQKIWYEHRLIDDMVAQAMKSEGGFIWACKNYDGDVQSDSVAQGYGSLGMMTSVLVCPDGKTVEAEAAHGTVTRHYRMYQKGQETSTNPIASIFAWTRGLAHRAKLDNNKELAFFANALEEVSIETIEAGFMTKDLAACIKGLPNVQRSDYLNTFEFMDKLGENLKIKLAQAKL
GASC1 inh = KDM4C (human) demethylase inhibition; Q9H3R0; 96,000 tested, 0.15% active; inhibition, % at 12.5 µM; GST-KDM4C 2-372, H3K9me3 peptide, LANCE TR-FRET; AID 720574;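 active = mean replicate inhibition above about 25%, with at least 55% of replicates also reaching it, limit read from the data, passing the limit was not always enough; inconclusive = only one of those two conditions met; inactive = neither condition met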
Target sequence (Q9H3R0 2-372 limits assumed): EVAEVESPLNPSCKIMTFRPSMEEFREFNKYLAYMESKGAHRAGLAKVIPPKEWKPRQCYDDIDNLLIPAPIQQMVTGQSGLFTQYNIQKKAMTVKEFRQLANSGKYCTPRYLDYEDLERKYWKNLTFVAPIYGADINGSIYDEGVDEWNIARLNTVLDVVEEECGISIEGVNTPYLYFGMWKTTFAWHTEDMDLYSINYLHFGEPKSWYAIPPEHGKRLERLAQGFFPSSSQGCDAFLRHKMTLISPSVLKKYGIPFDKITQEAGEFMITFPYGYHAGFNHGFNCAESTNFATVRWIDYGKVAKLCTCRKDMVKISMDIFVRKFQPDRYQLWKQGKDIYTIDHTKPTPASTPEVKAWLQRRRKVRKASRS
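Material: GST-tagged GASC-1 (JMJD2C) catalytic fragment, aa 2-372. Input: enzyme final amount 10 nM. Medium: HEPES buffer, pH 7.5, plus ascorbate. Reagent: H3K9me3 peptide substrate, Fe(II), 2-oxoglutarate. Doses: single dose. Times: reaction 30 min RT, detection step 1 h RT. Measured by: LANCE TR-FRET. Evaluation: Fall in 671/618 emission ratio as inhibition.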
T cruzi growth-2 = blocks T. cruzi growth in NIH3T3 host cells; shares compounds with T cruzi growth-1; inhibition, % at 8.35 µM; 5,600 tested, 72% active; AID 651739; T. cruzi beta-gal in NIH3T3, GalScreen luminescence, 90 h;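 active = mean replicate inhibition above about 95% and at least 55% of replicates individually reaching it, limit read from the data; inconclusive = only one of the two criteria is met; inactive = neither criterion is met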
T cruzi growth-3 = inhibitors of T. cruzi proliferation; shares compounds with T cruzi growth-1; T. cruzi beta-gal in NIH3T3, GalScreen luminescence, 90 h; inhibition, % at 2.09 µM; 5,600 tested, 21% active; AID 651740;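 active = mean inhibition above about 95%, with at least 55% of replicates also reaching it, limit read from the data; inconclusive = meets just one of the two conditions; inactive = meets neither condition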
NIH3T3 tox = NIH/3T3 (mouse) viability loss. NIH/3T3 viability, CellTiter-Glo ATP luminescence, 90 h. 5,600 tested, 14% active. shares compounds with T cruzi growth-1. cytotoxicity (signal decrease), % at 8.35 µM;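 active = mean signal decrease across replicates above about 35% based on untreated-well scatter, with enough replicates individually passing, limit read from the data; inconclusive = no rule stated though some were filed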
3T3 cytotox 2 = kills mouse NIH/3T3 fibroblasts; shares compounds with T cruzi growth-1; NIH/3T3 viability, CellTiter-Glo ATP luminescence, 90 h; inhibition, % at 24.9 µM; 5,600 tested, 56% active;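 active = mean loss of cell viability signal at or above a set limit, and enough replicates individually reaching it; inconclusive = meets only the mean limit or only the replicate share; inactive = meets neither condition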
Large screens that a line does not name were inactive (follow-up assays come after a bar, where shown). Most compounds without a hit are left out; they make up all but 5.8% or so of the library.

C[C@H](CO)N1C[C@H](C)[C@H](CN(C)C(=O)C2CCCCC2)OCCCC[C@H](C)Oc2ccc(NC(=O)c3ccncc3)cc2C1=O	none
C[C@H](CO)N1C[C@H](C)[C@H](CN(C)S(=O)(=O)c2cccs2)Oc2ncc(-c3cccc(F)c3)cc2C1=O	none
CN(C)C(=O)c1cccc(-c2ccc3c(c2)[C@H]2[C@H](CCN2C(=O)c2ccccc2F)[C@@H](CO)N3)c1	T cruzi growth-1 101.0 (no result: IDH1 R132H inh) | T cruzi growth-2 103.7 | T cruzi growth-3 inactive | NIH3T3 tox inactive | 3T3 cytotox 2 inactive
O=C(c1cccc(F)c1)N1CCCCN2[C@H](CO)[C@H](c3ccc(-c4ccc(F)cc4)cc3)[C@H]2C1	T cruzi growth-1 111.0 (no result: IDH1 R132H inh, GASC1 inh) | T cruzi growth-2 101.7 | T cruzi growth-3 inactive | NIH3T3 tox inactive | 3T3 cytotox 2 104.1
COc1ccc(OC)c(S(=O)(=O)N2CCC(C(=O)Nc3ccccc3F)CC2)c1	none (no result: T cruzi growth-1, Pf Dd2 inh, GASC1 inh)
CC1CCC2C(C)(C)C(=O)CC[C@]2(C)C12Cc1c(O)cc3c(c1O2)CN(C(CCC(=O)O)C(=O)O)C3=O (stereo partly specified)	none (no result: T cruzi growth-1, Pf Dd2 inh, GASC1 inh)
C[C@@H]1CCCCO[C@@H](CN(C)Cc2ccc(C(F)(F)F)cc2)[C@H](C)CN([C@@H](C)CO)C(=O)c2cc(NS(=O)(=O)c3cccs3)ccc2O1	T cruzi growth-1 112 (no result: IDH1 R132H inh) | T cruzi growth-2 103 | T cruzi growth-3 99 | NIH3T3 tox inconclusive | 3T3 cytotox 2 106
C[C@H](CO)N1C[C@H](C)[C@H](CN(C)Cc2ccc(Cl)c(Cl)c2)OCCCC[C@H](C)Oc2ccc(NC(=O)Nc3ccc(F)cc3)cc2C1=O	T cruzi growth-1 100.3 | T cruzi growth-2 inactive | T cruzi growth-3 108.4 | NIH3T3 tox inactive | 3T3 cytotox 2 54.9
CCS(=O)(=O)N1CCCCN2[C@@H](CO)[C@@H](c3ccc(-c4ccc(C#N)cc4)cc3)[C@@H]2C1	T cruzi growth-1 99 (no result: IDH1 R132H inh) | T cruzi growth-2 inactive | T cruzi growth-3 inactive | NIH3T3 tox inactive | 3T3 cytotox 2 39
COc1ccc(CN(C)C[C@@H]2OCCCC[C@@H](C)Oc3ccc(NC(=O)Nc4ccccc4)cc3C(=O)N([C@H](C)CO)C[C@H]2C)cc1	T cruzi growth-1 110.5 (no result: IDH1 R132H inh) | T cruzi growth-2 inconclusive | T cruzi growth-3 inactive | NIH3T3 tox inactive | 3T3 cytotox 2 104.2
Cc1ccccc1-c1ccc([C@H]2[C@H](CO)N3CCCCN(S(C)(=O)=O)C[C@@H]23)cc1	T cruzi growth-1 108.9 (no result: IDH1 R132H inh) | T cruzi growth-2 95.8 | T cruzi growth-3 inactive | NIH3T3 tox inactive | 3T3 cytotox 2 35.5
O=C(CN1CCOCC1)N1CCCCN2[C@H](C1)[C@@H](c1ccc(C#Cc3ccccc3F)cc1)[C@@H]2CO	none (no result: IDH1 R132H inh)
C[C@H](CO)N1C[C@H](C)[C@H](CN(C)Cc2ccc3c(c2)OCO3)Oc2ncc(/C=C/c3ccccc3)cc2C1=O	T cruzi growth-1 111.4 | T cruzi growth-2 97.8 | T cruzi growth-3 inactive | NIH3T3 tox inactive | 3T3 cytotox 2 103.3
C[C@@H]1CN([C@@H](C)CO)C(=O)Cc2cc(NC(=O)C3CCCCC3)ccc2O[C@@H]1CN(C)CC1CC1	T cruzi growth-1 97 | T cruzi growth-2 inactive | T cruzi growth-3 inactive | NIH3T3 tox inactive | 3T3 cytotox 2 inactive
C[C@H]1CN([C@@H](C)CO)C(=O)c2cccc(NC(=O)c3ccncc3)c2O[C@@H]1CN(C)Cc1ccc(-c2ccccc2)cc1	T cruzi growth-1 inconclusive (no result: IDH1 R132H inh) | T cruzi growth-2 inactive | T cruzi growth-3 inactive | NIH3T3 tox inactive | 3T3 cytotox 2 47.1
C[C@H](CO)N1C[C@H](C)[C@H](CN(C)Cc2ccccc2)OCCCC[C@H](C)Oc2ccc(NC(=O)Nc3ccc(F)cc3)cc2C1=O	T cruzi growth-1 inconclusive (no result: IDH1 R132H inh) | T cruzi growth-2 97 | T cruzi growth-3 114 | NIH3T3 tox inactive | 3T3 cytotox 2 104
CC(C)NC[C@H]1[C@@H](c2ccc(-c3cccc(F)c3)cc2)[C@@H](CO)N1CC1CC1	T cruzi growth-1 109.0 (no result: IDH1 R132H inh) | T cruzi growth-2 inactive | T cruzi growth-3 inactive | NIH3T3 tox inactive | 3T3 cytotox 2 105.4
C[C@H](CO)N1C[C@H](C)[C@@H](CN(C)Cc2ccc(Cl)c(Cl)c2)Oc2ccc(NC(=O)Nc3cccc4ccccc34)cc2C1=O	none (no result: IDH1 R132H inh)
C[C@@H]1CN([C@@H](C)CO)C(=O)c2cc(NC(=O)Nc3cccc4ccccc34)ccc2O[C@@H]1CN(C)C(=O)Nc1ccc(C(F)(F)F)cc1	none
C[C@@H]1CCCCO[C@H](CN(C)Cc2ccc(C(F)(F)F)cc2)[C@@H](C)CN([C@H](C)CO)C(=O)c2cc(NS(=O)(=O)c3cccs3)ccc2O1	none (no result: IDH1 R132H inh)
N#C[C@H]1N[C@@H](CO)[C@@H]1c1ccc(C#Cc2ccccc2F)cc1	T cruzi growth-1 99 (no result: IDH1 R132H inh) | T cruzi growth-2 97 | T cruzi growth-3 inactive | NIH3T3 tox inactive | 3T3 cytotox 2 106
COc1cc(NC(=O)Cn2nc(C(F)(F)F)c(Cl)c2C)cc([N+](=O)[O-])c1	none (no result: T cruzi growth-1, Pf Dd2 inh, GASC1 inh)
CCN(CC(=O)O)S(=O)(=O)c1ccc(OC)cc1	none (no result: T cruzi growth-1, Pf Dd2 inh, GASC1 inh)
C/C=C/c1ccc2c(c1)O[C@@H](CN(C)C(=O)c1cccc(F)c1)[C@@H](C)CN([C@@H](C)CO)S2(=O)=O	T cruzi growth-1 inconclusive | T cruzi growth-2 inactive | T cruzi growth-3 inactive | NIH3T3 tox inactive | 3T3 cytotox 2 inconclusive
CN(C)C(=O)c1ccc(-c2ccc3c(c2)[C@@H]2[C@@H](CCN2C(=O)Cc2ccccn2)[C@@H](CO)N3C)cc1	none (no result: IDH1 R132H inh)
C[C@H]1CN([C@@H](C)CO)C(=O)c2cccc(NC(=O)Nc3ccccc3)c2O[C@@H]1CN(C)Cc1ccc(Cl)c(Cl)c1	none
Cc1ccccc1-c1ccc([C@H]2[C@H]3CN(C(=O)Nc4ccccc4)CCCCN3[C@H]2CO)cc1	T cruzi growth-1 118 (no result: IDH1 R132H inh) | T cruzi growth-2 112 | T cruzi growth-3 inactive | NIH3T3 tox inactive | 3T3 cytotox 2 34
C[C@@H]1CCCCO[C@@H](CN(C)S(=O)(=O)c2ccc(Cl)cc2)[C@H](C)CN([C@H](C)CO)C(=O)c2cc(NC(=O)C3CCCCC3)ccc2O1	T cruzi growth-1 108.3, Pf Dd2 inh -85.9 (no result: IDH1 R132H inh) | T cruzi growth-2 110.8 | T cruzi growth-3 113.4 | NIH3T3 tox inactive | 3T3 cytotox 2 inactive
COc1cccc(C2CC(C(F)(F)F)n3ncc(C(=O)NCc4cccnc4)c3N2)c1 (stereo unspecified)	none (no result: T cruzi growth-1, Pf Dd2 inh, GASC1 inh)
O=C(Nc1ccccc1[N+](=O)[O-])c1cccc(S(=O)(=O)N2CCOCC2)c1	none (no result: T cruzi growth-1, Pf Dd2 inh, GASC1 inh)
C[C@H](CO)N1C[C@H](C)[C@H](CN(C)Cc2cccc(C(F)(F)F)c2)Oc2ncc(/C=C/c3ccccc3)cc2C1=O	T cruzi growth-1 116 | T cruzi growth-2 105 | T cruzi growth-3 112 | NIH3T3 tox inactive | 3T3 cytotox 2 80
CNC[C@@H]1Oc2ncc(C#CCC3CCCC3)cc2C(=O)N([C@H](C)CO)C[C@H]1C	T cruzi growth-1 inconclusive | T cruzi growth-2 108.8 | T cruzi growth-3 inconclusive | NIH3T3 tox inactive | 3T3 cytotox 2 105.6
